Active and inactive are the calls of the source. No cut-off for these calls is given here.
Key:
KB = assay: cells; conditions: Homo sapiens, 48 h
[1] = Toxicity in nude mouse xenografted with human MDA-MB-231 cells assessed as damage to liver at 10 mg/kg, po measured after 26 days by Hand E staining method; type: organism-based; conditions: in vivo, 624 h, time 26 day
Summary of the method: (§1)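 Female athymic nude mice (5–6 weeks) bore MDA-MB-231 xenografts and were randomized (n = 6) once tumors averaged about 100 mm³. They were dosed orally at 10 mg/kg, alongside vehicle and carboplatin (10 mg/kg) groups. On the last day of administration, heart, liver, lungs and kidneys were examined by HE staining.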

[2] = Toxicity in nude mouse xenografted with human MDA-MB-231 cells assessed as decrease of platelets at 10 mg/kg, po measured after 26 days; type: organism-based; conditions: in vivo, 624 h, time 26 day
Summary of the method: (§2)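 Female athymic nude mice (5–6 weeks) bore MDA-MB-231 xenografts and were randomized (n = 6) at a mean tumor volume of about 100 mm³. They received 10 mg/kg orally, with vehicle and carboplatin (10 mg/kg) groups. On the final day of administration, a routine blood examination counted white blood cells, red blood cells and platelets, compared against vehicle.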

[3] = target: T1, Heat shock protein HSP 90-beta/Hsp90 co-chaperone Cdc37 (Homo sapiens, UniProt P08238+Q16543); assay: Disruption of His-tagged full length HSP90 (unknown origin)/GST-tagged Cdc37 (unknown origin) at 50 uM measured after 1 hr by HTRF method; type: protein-complex assay
T1 sequence (P08238 whole entry): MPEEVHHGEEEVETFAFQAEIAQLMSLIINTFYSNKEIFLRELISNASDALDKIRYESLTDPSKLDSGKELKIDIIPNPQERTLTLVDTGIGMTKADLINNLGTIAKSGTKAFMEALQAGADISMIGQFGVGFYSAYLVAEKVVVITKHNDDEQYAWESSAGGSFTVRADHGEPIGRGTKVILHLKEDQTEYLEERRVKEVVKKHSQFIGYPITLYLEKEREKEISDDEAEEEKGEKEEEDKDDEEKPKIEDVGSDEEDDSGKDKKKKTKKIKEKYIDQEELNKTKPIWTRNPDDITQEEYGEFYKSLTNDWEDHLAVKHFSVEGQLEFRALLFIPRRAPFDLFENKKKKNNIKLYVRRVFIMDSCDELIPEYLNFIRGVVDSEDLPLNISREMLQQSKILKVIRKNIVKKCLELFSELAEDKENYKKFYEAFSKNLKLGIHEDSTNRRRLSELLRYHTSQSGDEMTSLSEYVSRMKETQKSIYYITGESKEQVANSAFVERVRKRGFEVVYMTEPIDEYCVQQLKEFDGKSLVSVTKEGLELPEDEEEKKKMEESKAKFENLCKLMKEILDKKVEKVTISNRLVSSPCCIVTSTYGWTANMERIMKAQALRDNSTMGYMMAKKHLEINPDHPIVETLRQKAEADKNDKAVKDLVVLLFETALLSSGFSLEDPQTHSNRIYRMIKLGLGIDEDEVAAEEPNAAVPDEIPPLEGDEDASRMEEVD
T1 sequence (Q16543 whole entry): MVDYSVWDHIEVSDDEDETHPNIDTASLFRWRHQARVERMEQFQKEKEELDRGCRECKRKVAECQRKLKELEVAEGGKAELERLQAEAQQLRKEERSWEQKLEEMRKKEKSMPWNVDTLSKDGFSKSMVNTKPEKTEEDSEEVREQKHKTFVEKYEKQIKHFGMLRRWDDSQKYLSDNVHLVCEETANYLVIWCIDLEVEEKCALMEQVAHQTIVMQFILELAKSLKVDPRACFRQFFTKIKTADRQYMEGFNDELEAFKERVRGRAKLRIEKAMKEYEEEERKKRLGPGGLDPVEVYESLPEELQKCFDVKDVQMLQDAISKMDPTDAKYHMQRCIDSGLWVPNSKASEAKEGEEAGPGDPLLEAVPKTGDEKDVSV
Summary of the method: (§3)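 HTRF in PBS with […], pH 7.3: His-tagged full-length Hsp90 and GST-tagged Cdc37 (each 250 nM final) with compound, 37 °C for 1 h. Anti-GST-Cryptate and anti-6His-XL665 then added for 0.5 h at 37 °C. Time-resolved fluorescence read at ex 320 nm, em 665/620 nm; ratio (665/620) × 10 000.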

[4] = Toxicity in nude mouse xenografted with human MDA-MB-231 cells assessed as decrease of white blood cells at 10 mg/kg, po measured after 26 days; type: organism-based; conditions: in vivo, 624 h, time 26 day
Summary of the method: as §2

HUVEC = assay: Antimigratory activity against human HUVEC cells assessed as inhibition of cell migration at 0.1 uM measured after 12 to 24 hrs by wound scratch assay; type: functional, cell-based; conditions: time 12-24 hrs
Summary of the method: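 HUVEC monolayers were scratched and treated, with wound closure imaged at 0, 12 and 24 h. Migration was quantified as a migration ratio relative to 0 h.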

A549 = assay: cells; conditions: Homo sapiens, A549, 48 h
MCF7 = assay: cells; conditions: Homo sapiens, MCF7, 48 h
[5] = Toxicity in nude mouse xenografted with human MDA-MB-231 cells assessed as damage to lungs at 10 mg/kg, po measured after 26 days by Hand E staining method; type: organism-based; conditions: in vivo, 624 h, time 26 day
Summary of the method: as §1

[6] = Cytotoxicity against human mesenchymal bone marrow stem cells measured after 48 hrs by MTT assay; type: toxicity, cell-based
[7] = Toxicity in nude mouse xenografted with human MDA-MB-231 cells assessed as damage to heart at 10 mg/kg, po measured after 26 days by Hand E staining method; type: organism-based; conditions: in vivo, 624 h, time 26 day
Summary of the method: as §1

MDA-MB-231 = assay: cells; conditions: Homo sapiens, MDA-MB-231, 48 h
[8] = Toxicity in nude mouse xenografted with human MDA-MB-231 cells assessed as decrease of red blood cells at 10 mg/kg, po measured after 26 days; type: organism-based; conditions: in vivo, 624 h, time 26 day
Summary of the method: as §2

[9] = Toxicity in nude mouse xenografted with human MDA-MB-231 cells assessed as damage to kidney at 10 mg/kg, po measured after 26 days by Hand E staining method; type: organism-based; conditions: in vivo, 624 h, time 26 day
Summary of the method: as §1

[10] = target: T1, Heat shock protein HSP 90-beta/Hsp90 co-chaperone Cdc37; assay: Disruption of His-tagged full length HSP90 (unknown origin)/GST-tagged Cdc37 (unknown origin) measured after 1 hr by HTRF method; type: protein-complex assay
Summary of the method: as §3

[11] = Toxicity in nude mouse xenografted with human MDA-MB-231 cells assessed as decrease of body weight at 10 mg/kg, po measured after 26 days; type: organism-based; conditions: in vivo, 624 h, time 26 day
Summary of the method: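 Female athymic nude mice, 5−6 weeks old, carrying MDA-MB-231 xenografts; randomized at about 100 mm³ tumor volume, n = 6 per group. Groups were vehicle, carboplatin 10 mg/kg, celastrol 10 mg/kg and test compound 10 mg/kg oral. Body weight tracked from day 16 to day 26; blood counts taken on the last day.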

SMILES: CC1=C(O)C(=O)C=C2C1=CC=C1[C@@]2(C)CC[C@@]2(C)[C@@H]3C[C@](C)(C(=O)O)CC[C@]3(C)CC[C@]12C [CELASTROL]
- IC50 (KB): 1700 nM
- Activity [1]: Toxic
- Activity [2]: Toxic
- inhibition [3]: 82.3%
- Activity [4]: Toxic
- Activity (HUVEC): inactive
- IC50 (A549): 1800 nM
- IC50 (MCF7): 1200 nM
- Activity [5]: Toxic
- IC50 at 48 h [6]: 700 nM
- Activity [7]: Toxic
- IC50 (MDA-MB-231): 900 nM
- Activity [8]: Toxic
- Activity [9]: Toxic

SMILES: CC1=C(O)C(=O)C=C2C1=CC=C1[C@@]2(C)CC[C@@]2(C)[C@@H]3C[C@](C)(C(=O)OCc4ccccc4C)CC[C@]3(C)CC[C@]12C
- IC50 [10]: 10000 nM

SMILES: CC1=C(O)C(=O)C=C2C1=CC=C1[C@@]2(C)CC[C@@]2(C)[C@@H]3C[C@](C)(C(=O)OCc4cccc(C)c4)CC[C@]3(C)CC[C@]12C
- IC50 [10]: 6200 nM

SMILES: C#CCOC(=O)[C@]1(C)CC[C@]2(C)CC[C@]3(C)C4=CC=C5C(=CC(=O)C(OC(=O)N6CCC(N7CCCCC7)CC6)=C5C)[C@]4(C)CC[C@@]3(C)[C@@H]2C1
- Activity [1]: Non-Toxic
- Activity [2]: Non-Toxic
- Activity [11]: Toxic
- Activity [4]: Non-Toxic
- Activity [5]: Non-Toxic
- IC50 at 48 h [6]: 2800 nM
- Activity [7]: Non-Toxic
- IC50 (MDA-MB-231): 200 nM
- Activity [8]: Non-Toxic
- Activity [9]: Non-Toxic

SMILES: CC1=C(O)C(=O)C=C2C1=CC=C1[C@@]2(C)CC[C@@]2(C)[C@@H]3C[C@](C)(C(=O)OCc4ccccc4)CC[C@]3(C)CC[C@]12C
- IC50 (KB): 600 nM
- inhibition [3]: 90.1%
- IC50 (A549): 1300 nM
- IC50 (MCF7): 700 nM
- IC50 at 48 h [6]: 1000 nM
- IC50 (MDA-MB-231): 400 nM
- IC50 [10]: 2400 nM

— ChEMBL document CHEMBL5230144, “Synthesis and Biological Evaluation of Celastrol Derivatives with Improved Cytotoxic Selectivity and Antitumor Activities” (J Nat Prod, 2021)
